Records with an inconclusive call do not appear. Calls of active or inactive are those of the source.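 The calls were made as follows, unless noted: active = inhibition over a set limit, the all-compound mean plus 3 SD, in both replicate runs; inconclusive = over that limit in just one replicate run; inactive = at or under that limit in both runs.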
Tests used:
[1] = S. cerevisiae growth inhibition in permissive medium (OD615), pilot counter-assay for S. cerevisiae lifespan shortening project, permissive growth control (AID 705;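 active = growth inhibition above 25% in both replicates, a cutoff set 3 SD above the mean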); settings: OD615, 24 h, at 10 µM, active compounds read high
Procedure, shortened: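 System – S. cerevisiae with engineered DeaD lifespan system · Buffer or medium – SC raffinose/galactose permissive medium · Schedule – cells pre-grown 4 h, then 24 h compound exposure, 30 °C humidified · Technique – culture turbidity as optical density at 615 nm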

[2] = S. cerevisiae growth inhibition in restrictive medium, OD615, pilot screen, restrictive growth control, yeast lifespan reduction project (AID 706;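 active = growth inhibition above a set limit, 3 SD over mean compound inhibition, in both replicates, cut at about 43% in these data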;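 also: modified DeaD lifespan yeast strain shifted to restrictive glucose medium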); settings: OD615, 48 h, at 10 µM, active compounds read high
Procedure, shortened: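 Material: engineered S. cerevisiae DeaD strain / Medium: glucose-based CSMM-D restrictive medium / Compound: single dose of 10 µM compound final, 0.25% DMSO / Timing: 4 h pre-incubation, 48 h exposure at 30 °C / Technique: OD615 absorbance reading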

[3] = doxorubicin toxicity protection in MRP-1 cells – H69AR cells, CellTiter-Glo, duplicate, MRP-1 activator project, pilot screen (AID 807;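 active = viability increase at or above a cutoff of the median across tested compounds plus 3 SD, cut at about 8.5% in these data, passing the limit was not always enough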;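 also: compound pretreatment 18-22 h then 72 h combined with doxorubicin; 0% = doxorubicin alone and 100% = vehicle without doxorubicin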); settings: H69AR viability with doxorubicin, CellTiter-Glo luminescence; at 10 µM; active compounds read high
[4] = viability of HCT116 without oncogenic beta-catenin – human colon tumor cells, pilot screen (AID 823;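 active = cell viability at or below a set limit in both duplicate runs, the limit being the all-compound median minus 4 SD, cut at about 23% in these data, passing the limit was not always enough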;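 also: 0% = wells killed by 20 µM Hyamine and 100% = untreated DMSO cell wells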); settings: HCT116 beta-catenin knockout viability, CellTiter-Glo, 60 h; at 10 µM; active compounds read low
[5] = viability of PTEN-null HCT116 cells – cell-based, HCT116 clonal line, CellTiter-Glo, pilot screen (AID 824;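 active = viability at or below 27.92% in each of two runs, the all-compound median minus 4 SD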;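 also: 0% = 20 µM Hyamine control and 100% = vehicle cell control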); settings: HCT116 PTEN-deleted viability, 60 h, at 10 µM, active compounds read low
[6] = RAM pathway blockade in budding yeast – dse1pr::URA3 reporter, 5-FOA selection, pilot screen (AID 869);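 also: 0% = DMSO wells with no growth and 100% = 10 µM 1-NA-PP1 with full growth; RAM network block rescues cells from 5-FOA so hits raise OD615 growth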; settings: S. cerevisiae dse1pr::URA3 5-FOA growth, OD615, 2 d; at 10 µM; active compounds read high; strain carries analog-sensitive mutant Cbk1 kinase
[7] = RAM signaling pathway blockade in yeast – S. cerevisiae, Pdr1DBD-CYC8 efflux-inhibited sensitized strain, primary screen (AID 1298;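 active = RAM network inhibition above 8.4% in each of two replicates, 3 SD over the compound average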;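 also: 0% = DMSO untreated cells without growth and 100% = 10 µM 1-NA-PP1 full growth; higher means more yeast growth rescued from 5-FOA killing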); settings: S. cerevisiae cbk1-as DSE1-URA3 strain, 5-FOA growth OD615, 2 d; at 50 µM; active compounds read high

CCCCOc1ccccc1NC(=O)CC1SC(=NCC)N(CC)C1=O (centres undefined)
inactive: growth inhibition [1] -9.35% | growth inhibition [2] -0.705% | viability increase [3] -2.29% | viability [4] 85.6% | viability [5] 81.3% | inhibition [6] 1.08% | RAM network inhibition [7] 2.04%

COc1ccccc1CNC(=O)CCn1c(=O)oc2ccccc21
inactive: growth inhibition [1] 5.65% | growth inhibition [2] 6.41% | viability increase [3] -3.05% | viability [4] 104% | viability [5] 96.2% | inhibition [6] 2.48% | RAM network inhibition [7] 5.75%

COc1ccc(NCCNc2ccc(OC)cc2)cc1
inactive: growth inhibition [1] 5.4% | growth inhibition [2] 7.97% | viability increase [3] -0.82% | viability [4] 58.9% | viability [5] 59.5% | inhibition [6] 0.6% | RAM network inhibition [7] 6.32%

O=C(CC(=O)N1CCN(c2ccccn2)CC1)Nc1ccc2nc3n(c(=O)c2c1)CCCCC3
inactive: growth inhibition [1] -3.13% | growth inhibition [2] -3.46% | viability increase [3] 0.08% | viability [4] 101% | viability [5] 100% | inhibition [6] 0.87% | RAM network inhibition [7] 2.7%

O=C(CSc1ccc2nnc(-c3ccc(Cl)cc3)n2n1)N1CCN(c2ccccc2)CC1
active: growth inhibition [2] 63.7%
inactive: growth inhibition [1] 20.5% | viability increase [3] -3.11% | viability [4] 96.6% | viability [5] 85.5% | inhibition [6] -0.195% | RAM network inhibition [7] 3.08%

COC(=O)C1=CN(C)C=C(C(=O)OC)C1c1ccc(Cl)cc1Cl
inactive: growth inhibition [1] -12.4% | growth inhibition [2] -10.4% | viability increase [3] -2.14% | viability [4] 85.1% | viability [5] 78.2% | inhibition [6] 3.2% | RAM network inhibition [7] 8.48%

Cc1noc(NS(=O)(=O)c2ccc(NC(=O)CCn3c(=O)oc4ccccc43)cc2)c1C
inactive: growth inhibition [1] 0.07% | growth inhibition [2] -7.86% | viability increase [3] -1.22% | viability [4] 97.7% | viability [5] 96.2% | inhibition [6] 1.24% | RAM network inhibition [7] 6.07%

CCOc1ncccc1C(=O)OCC(=O)Nc1cc(C(=O)OC)ccc1C(=O)OC
inactive: growth inhibition [1] -16.9% | growth inhibition [2] -12.9% | viability increase [3] -2.69% | viability [4] 90.1% | viability [5] 92.4% | inhibition [6] 2.11% | RAM network inhibition [7] 5.66%

CCCCN(C(=O)NC(=O)C1=C(N2CCOCC2)/C(=C/c2ccccc2)CC1)S(C)(=O)=O
inactive: growth inhibition [1] -2.54% | growth inhibition [2] -6.07% | viability increase [3] -2.95% | viability [4] 86.1% | viability [5] 89.8% | inhibition [6] 0.17% | RAM network inhibition [7] -0.73%

COC(=O)c1c(-c2ccc(C)cc2)csc1N
inactive: growth inhibition [1] 1.67% | growth inhibition [2] 0.135% | viability increase [3] -3.98% | viability [4] 75.8% | viability [5] 87.8% | inhibition [6] -0.61% | RAM network inhibition [7] -1.79%

CCCCSC1=C(C#N)C(c2ccccc2C)CC(=O)N1 (centres undefined)
inactive: growth inhibition [1] -14.2% | growth inhibition [2] 3.23% | viability increase [3] -2.96% | viability [4] 95.1% | viability [5] 79.6% | inhibition [6] 1.03% | RAM network inhibition [7] 5.84%

CC1CCCCC1NC(=O)c1nnc(Cc2ccc(Cl)cc2)o1 (centres undefined)
inactive: growth inhibition [1] -9.84% | growth inhibition [2] -0.745% | viability increase [3] 3.87% | viability [4] 104% | viability [5] 90.8% | inhibition [6] 1.07% | RAM network inhibition [7] 9.76%

Cc1nn(-c2ccccc2)c2c1C(c1ccccc1)C(C#N)=C(N)O2 (centres undefined)
inactive: growth inhibition [1] -13.1% | growth inhibition [2] -12.2% | viability increase [3] -2.62% | viability [4] 91.3% | viability [5] 87.8% | inhibition [6] 2.24% | RAM network inhibition [7] 10.5%

COCCNC(=O)c1cc2c(=O)n(C)c3ccccc3c2n1C
inactive: growth inhibition [1] -11.1% | growth inhibition [2] -7.54% | viability increase [3] -4.57% | viability [4] 84.4% | viability [5] 84.4% | inhibition [6] 2.69% | RAM network inhibition [7] 0.36%

O=C(CSCCNS(=O)(=O)c1ccccc1)Nc1ccccc1
inactive: growth inhibition [1] -6.82% | growth inhibition [2] -4.2% | viability increase [3] -2.84% | viability [4] 91% | viability [5] 91.6% | inhibition [6] 1.77% | RAM network inhibition [7] 0.37%

Cn1c(=O)c2c(nc(CN3CCN(Cc4ccccc4)CC3)n2Cc2ccccc2)n(C)c1=O
inactive: growth inhibition [1] -6.72% | growth inhibition [2] -11.8% | viability increase [3] -0.85% | viability [4] 85.6% | viability [5] 88% | inhibition [6] 2.02% | RAM network inhibition [7] -0.01%

CCNc1nc(NCC)nc(-n2nc(C)cc2C)n1
inactive: growth inhibition [1] 4.27% | growth inhibition [2] 4.28% | viability increase [3] -0.22% | viability [4] 100% | viability [5] 103% | inhibition [6] 0.2% | RAM network inhibition [7] 0.75%

Cc1ccccc1NC(=O)CCn1c(=O)oc2ccccc21
inactive: growth inhibition [1] -3.42% | growth inhibition [2] -26.5% | viability increase [3] -1.87% | viability [4] 101% | viability [5] 91.3% | inhibition [6] 1.54% | RAM network inhibition [7] 3.96%

Cc1c(C(=O)N2CCCc3ccccc32)sc2nc(-c3ccccc3)cn12
inactive: growth inhibition [1] -8.77% | growth inhibition [2] 0.195% | viability increase [3] -2.82% | viability [4] 65.9% | viability [5] 68.4% | inhibition [6] 2.46% | RAM network inhibition [7] 5.58%

O=C(C1COc2ccccc2O1)N1CCn2c(nc3ccccc32)C1 (centres undefined)
inactive: growth inhibition [1] -13.1% | growth inhibition [2] -3.57% | viability increase [3] -2.64% | viability [4] 106% | viability [5] 92% | inhibition [6] 1.85% | RAM network inhibition [7] 4.61%

CCOC(=O)C1CCN(C(c2ccc(OC)c(OC)c2)c2sc3nc(C)nn3c2O)CC1 (centres undefined)
inactive: growth inhibition [1] -3.62% | growth inhibition [2] 9.57% | viability increase [3] -2.25% | viability [4] 95.4% | viability [5] 96.1% | inhibition [6] -0.01% | RAM network inhibition [7] -0.97%

Cc1cccc(Cn2c(CN3CCN(Cc4ccccc4)CC3)nc3c2c(=O)[nH]c(=O)n3C)c1
inactive: growth inhibition [1] -14.3% | growth inhibition [2] -14.1% | viability increase [3] -3.25% | viability [4] 50.4% | viability [5] 48.6% | inhibition [6] 2.25% | RAM network inhibition [7] 1.88%

Cc1ccc(CCNC(=O)CS(=O)Cc2nc(-c3cccc(C)c3)oc2C)cc1 (centres undefined)
inactive: growth inhibition [1] -4.94% | growth inhibition [2] 2.34% | viability increase [3] 2.47% | viability [4] 85.3% | viability [5] 86.9% | inhibition [6] 2.59% | RAM network inhibition [7] 6.2%

O=C1CC(c2ccc(S(=O)(=O)NC3CC3)cc2)CN1 (centres undefined)
inactive: growth inhibition [1] -9.26% | growth inhibition [2] -7.47% | viability increase [3] -2.08% | viability [4] 110% | viability [5] 103% | inhibition [6] 0.075% | RAM network inhibition [7] -0.6%

CCOC(=O)c1[nH]c2c(c1C)C(=O)CC(c1ccc(N(C)C)cc1)C2 (centres undefined)
inactive: growth inhibition [1] -3.69% | growth inhibition [2] -0.995% | viability increase [3] -3.6% | viability [4] 77% | viability [5] 71.7% | inhibition [6] 2.3% | RAM network inhibition [7] 1.32%

CCCOCCOC(=O)C1=C(C)NC(=O)NC1c1cc(Cl)c(O)c(OC)c1 (centres undefined)
inactive: growth inhibition [1] -3.46% | growth inhibition [2] -0.16% | viability increase [3] -0.57% | viability [4] 102% | viability [5] 94.6% | inhibition [6] 0.265% | RAM network inhibition [7] -1.04%

CCOC(=O)N1CCC(C(=O)Nc2ccc(OCC)cc2)CC1
inactive: growth inhibition [1] 5.44% | growth inhibition [2] -3.75% | viability increase [3] -1.27% | viability [4] 88% | viability [5] 93.9% | inhibition [6] 0.495% | RAM network inhibition [7] 6.44%

CCC(=O)Nc1nc2c(OC)ccc(OC)c2s1
inactive: growth inhibition [1] -2.06% | growth inhibition [2] 0.075% | viability increase [3] -2.87% | viability [4] 97.5% | viability [5] 94.5% | inhibition [6] 1.07% | RAM network inhibition [7] 2.34%

CC1(C)CC(=O)c2sc(NC(=O)CN3C(=O)CCC3=O)nc2C1
inactive: growth inhibition [1] -6.85% | growth inhibition [2] 0.48% | viability increase [3] -1.54% | viability [4] 103% | viability [5] 103% | inhibition [6] 0.685% | RAM network inhibition [7] 2.38%

COc1ccc(CCNC(=O)CN(c2ccccc2OC)S(C)(=O)=O)cc1OC
inactive: growth inhibition [1] -2.94% | growth inhibition [2] 9.29% | viability increase [3] -1.9% | viability [4] 106% | viability [5] 96.8% | inhibition [6] 1.04% | RAM network inhibition [7] 1.38%

CCCN(CCC)CCNC(=O)Cn1cnc2sc(C)c(S(=O)(=O)N3CCOCC3)c2c1=O
inactive: growth inhibition [1] -0.07% | growth inhibition [2] -5.45% | viability increase [3] -2.63% | viability [4] 95.3% | viability [5] 98% | inhibition [6] 0.875% | RAM network inhibition [7] 2.96%

O=c1c2ccccc2nc(SCc2nnc(-c3ccccc3)o2)n1-c1ccccc1
inactive: growth inhibition [1] -13.1% | growth inhibition [2] -8.7% | viability increase [3] -3.18% | viability [4] 75.4% | viability [5] 84.6% | inhibition [6] 1.96% | RAM network inhibition [7] 5.69%
